Experimental findings from PubChem BioAssay are described below.

Calls of active or inactive are those of the source.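 The calls were made as follows, unless noted: active = mean duplicate potentiation above the buffer control mean plus 5 SD of buffer wells; inactive = the rest.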

Experiment [1] can be described thus: nonspecific flux increase, KCNQ1-free cells – parental CHO cells, counter-screen for KCNQ1 potentiator project (AID 493006;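 active = duplicate-averaged activation above buffer control mean plus 5 SD of those controls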;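 as to activation: fluorescence ratio of max minus min over baseline after K+ and Tl+ depolarization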). The settings on record: parental CHO-K1 cells, FluxOR thallium flux, at 10 µM; active compounds read high. Put shortly:
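Material: untransfected host CHO-K1 cells with FluxOR thallium dye. Timing: overnight 37 °C plating, 90 min RT dye, 20 min compound. Detection: kinetic FluxOR fluorescence, 10 s baseline, 110 s after stimulus. Read-out basis: max-minus-min fluorescence over baseline, percent of buffer-to-R-L3 span. Replicates: duplicate wells per compound, percent values averaged.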
For orientation: A counterscreen serves to expose hits that act by an unwanted route or on another target.

The target of experiment [2] is Potassium voltage-gated channel subfamily KQT member 1 (Homo sapiens) (UniProt P51787). The experiment can be described thus: enhancement of KCNQ1 channel thallium flux – FluxOR thallium flux, CHO cells, duplicates, confirmation (AID 493007;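 active = potentiation averaged over duplicate wells exceeding buffer-only control mean by more than 3 SD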;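 as to outcome: cells depolarized by a potassium plus thallium sulfate stimulus after compound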). The settings on record: KCNQ1 cell line, FluxOR thallium flux fluorescence, at 10 µM; active compounds read high, % of reference activator effect, buffer zero. Put shortly:
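Test system – KCNQ1-expressing CHO cell line · Incubation – FluxOR dye loading 90 min, compound exposure 20 min, room temperature · Detection – FluxOR Tl+ flux fluorescence, 10 s baseline plus 110 s recording · Controls – buffer-only wells as 0% and R-L3 activator as 100%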

The target in experiment [3] is Potassium voltage-gated channel subfamily KQT member 2 (Rattus norvegicus) (UniProt O88943). The experiment can be described thus: KCNQ2 thallium flux enhancement – KCNQ2-CHO-K1 cells, selectivity assay for KCNQ1 potentiator project (AID 493009).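 Also: assay conditions were tuned for KCNQ1 rather than KCNQ2 modulators; signal is max minus min fluorescence divided by baseline after thallium stimulus.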 The settings on record: FluxOR thallium flux fluorescence, at 10 µM; active compounds read high, scaled: buffer 0, activator control 100.
Potassium voltage-gated channel subfamily KQT member 2 (Rattus norvegicus), sequence (O88943 whole entry, looked up): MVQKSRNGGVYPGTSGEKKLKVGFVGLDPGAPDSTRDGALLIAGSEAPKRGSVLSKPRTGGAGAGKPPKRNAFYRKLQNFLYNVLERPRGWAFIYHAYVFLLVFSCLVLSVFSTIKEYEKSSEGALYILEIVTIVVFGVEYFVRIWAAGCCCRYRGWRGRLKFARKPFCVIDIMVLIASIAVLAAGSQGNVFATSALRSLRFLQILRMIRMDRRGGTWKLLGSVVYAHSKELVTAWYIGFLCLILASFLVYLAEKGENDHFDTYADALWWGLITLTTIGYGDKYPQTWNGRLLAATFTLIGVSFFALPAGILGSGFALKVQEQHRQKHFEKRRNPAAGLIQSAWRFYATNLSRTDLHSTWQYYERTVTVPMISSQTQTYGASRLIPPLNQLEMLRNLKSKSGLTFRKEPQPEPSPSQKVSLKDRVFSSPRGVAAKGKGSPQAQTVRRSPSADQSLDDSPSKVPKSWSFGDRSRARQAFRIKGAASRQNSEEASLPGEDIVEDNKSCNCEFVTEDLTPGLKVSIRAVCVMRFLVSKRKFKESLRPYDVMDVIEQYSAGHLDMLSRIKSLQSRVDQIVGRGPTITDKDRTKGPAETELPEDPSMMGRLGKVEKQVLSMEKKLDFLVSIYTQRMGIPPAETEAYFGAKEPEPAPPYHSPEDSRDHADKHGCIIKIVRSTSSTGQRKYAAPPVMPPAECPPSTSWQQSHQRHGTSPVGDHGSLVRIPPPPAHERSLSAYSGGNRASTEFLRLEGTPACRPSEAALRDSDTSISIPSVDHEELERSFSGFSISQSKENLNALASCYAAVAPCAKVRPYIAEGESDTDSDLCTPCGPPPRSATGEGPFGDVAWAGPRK

Experiment [4] deals with Potassium voltage-gated channel subfamily KQT member 1 (Homo sapiens) (UniProt P51787). Briefly: KCNQ1 activators by electrophysiology – IonWorks patch clamp, KCNQ1-CHO cells, orthogonal assay for KCNQ1 potentiator project, confirmation (AID 493184;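 active = current rise at least 3 SD above the untreated control mean in each of two repeat wells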). The settings on record: automated patch clamp current, at 10 µM; active compounds read high. Put shortly:
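Read-out: Percent current increase versus pre-compound level | Assay system: CHO cells carrying KCNQ1 | Measured by: Automated perforated-patch electrophysiology | Medium: External bath solution at pH 7.4 | Dosing: One dose, 10 µM final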
For orientation: In patch-clamp work, channel activity is measured electrically.

Potassium voltage-gated channel subfamily KQT member 1 (Homo sapiens), sequence (P51787 whole entry, looked up): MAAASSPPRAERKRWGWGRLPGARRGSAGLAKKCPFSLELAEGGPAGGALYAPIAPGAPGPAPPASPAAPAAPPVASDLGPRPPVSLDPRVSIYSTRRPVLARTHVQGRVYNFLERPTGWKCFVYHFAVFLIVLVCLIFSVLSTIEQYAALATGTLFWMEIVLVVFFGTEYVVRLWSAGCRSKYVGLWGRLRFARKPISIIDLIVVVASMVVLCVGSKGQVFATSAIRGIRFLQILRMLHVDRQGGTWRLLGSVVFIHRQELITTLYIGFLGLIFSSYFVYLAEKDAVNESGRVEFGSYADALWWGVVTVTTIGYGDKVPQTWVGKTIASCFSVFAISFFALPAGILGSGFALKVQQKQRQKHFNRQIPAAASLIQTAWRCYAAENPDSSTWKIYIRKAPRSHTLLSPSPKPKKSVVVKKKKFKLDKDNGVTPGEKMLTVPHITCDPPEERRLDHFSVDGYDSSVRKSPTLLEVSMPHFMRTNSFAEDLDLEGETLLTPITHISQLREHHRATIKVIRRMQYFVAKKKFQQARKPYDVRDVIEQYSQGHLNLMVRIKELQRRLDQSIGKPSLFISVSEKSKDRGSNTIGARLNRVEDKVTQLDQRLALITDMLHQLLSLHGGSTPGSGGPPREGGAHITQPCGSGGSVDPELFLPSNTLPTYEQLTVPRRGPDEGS

For the compound `COc1ccccc1CNC(=O)c1oc2ccc(S(=O)(=O)N3CCOCC3)cc2c1C`, the outcome in experiment [1], in experiment [2], in experiment [3] and in experiment [4] was inactive.

For `COc1ccc(NC(=S)NC(=O)c2ccc(Br)o2)cc1`, the activation in experiment [1] was 146% (active). The potentiation is 45.5% (active) in experiment [2] and 195% (active) in experiment [3]. Further, the outcome in experiment [4] was inactive.

In the case of `Cc1ccc(C)c2sc(NC(=O)c3nc4ccccc4s3)nc12`, the result in experiment [1], in experiment [3] and in experiment [4] was inactive. The potentiation in experiment [2] is 18% (active).

As for `C/C(=N\NC(=S)Nc1ccc(C)cc1)c1cc2ccccc2o1`, the result in experiment [1] and in experiment [4] was inactive. The results for the potentiation in experiment [2] and in experiment [3] were 97% (active) and 169% (active), respectively.

With `O=C(NC(=S)Nc1ccc(N2CCCCC2)cc1)c1cccs1`, in experiment [1], the activation is 158% (active). The potentiation in experiment [2] was 74.5% (active); in experiment [3], 162% (active). Besides, in experiment [4], the result was inactive.

For the compound `COc1ccccc1C(=O)NNC(=O)C(=O)NC1CCCCC1`, the activation in experiment [1] was 262% (active). For the same compound, the potentiation in experiment [2] is 67.5% (active); in experiment [3] it was 262% (active). For the same compound, the outcome in experiment [4] was inactive.

`Oc1c(Br)cc(Cl)cc1C=Nc1ccccc1Br`: the activation in experiment [1] is 296% (active). The potentiation in experiment [2] is 161% (active); in experiment [3] it was 310% (active). In addition, the outcome in experiment [4] was inactive.

Take `COc1ccc(Cl)cc1NC(=O)/C=C\C(=O)O`: the outcome in experiment [1], in experiment [2], in experiment [3] and in experiment [4] was inactive.

Regarding `CCc1cc(-c2n[nH]c(C)c2-c2nc3ccccc3s2)c(O)cc1OCC(=O)NN`, the outcome in experiment [1], in experiment [2], in experiment [3] and in experiment [4] was inactive.

Regarding `CCc1ccccc1NC(=O)C1CCN(C(=O)N2CCOc3ccccc32)CC1`, the result in experiment [1], in experiment [2], in experiment [3] and in experiment [4] was inactive.

`NC(N)=N/N=C/c1ccccc1OC(F)F`: the outcome in experiment [1], in experiment [2], in experiment [3] and in experiment [4] was inactive.

Regarding `S=c1nc(Cc2ccccc2)[nH]c2ccccc12`, in experiment [1], the activation was 280% (active). Besides, the potentiation in experiment [2] was 110% (active); in experiment [3] it was 415% (active). Moreover, the outcome in experiment [4] was inactive.

As for `CC(=O)NC(C1C(=O)CC(C)(C)CC1=O)(C(F)(F)F)C(F)(F)F`, the result in experiment [1], in experiment [2], in experiment [3] and in experiment [4] was inactive.

Consider `O=C(NC(=S)N1CCN(c2ccccc2)CC1)c1ccccc1`, for which, in experiment [1], the activation was 226% (active). In addition, the figures for the potentiation in experiment [2] and in experiment [3] were 71% (active) and 281% (active), respectively. The outcome in experiment [4] was inactive.

Regarding `CC(=O)N[C@H]1[C@H](OC2CCCCC2)O[C@H](COC(C)=O)[C@@H](OC(C)=O)[C@@H]1OC(C)=O`, the result in experiment [1], in experiment [2], in experiment [3] and in experiment [4] was inactive.

Consider `O=C(NC(=S)N1CCCC(C(F)(F)F)C1)c1ccc(F)cc1` (stereo not drawn), for which, in experiment [1], the activation was 296% (active). The potentiation in experiment [2] is 66.5% (active); in experiment [3] it was 260% (active). Besides, the result in experiment [4] was inactive.

On to `CCN(c1ccccc1)S(=O)(=O)c1ccc(NC(=O)c2nc(S(C)(=O)=O)ncc2Cl)cc1`, for which the result in experiment [1], in experiment [2] and in experiment [4] was inactive. Besides, in experiment [3], the potentiation was 156% (active).

Turning to `C=CCn1c(=S)[nH]c2sc3c(c2c1=O)CCC3`, the activation in experiment [1] is 364% (active). For the same compound, the potentiation is 124% (active) in experiment [2] and 301% (active) in experiment [3]. The result in experiment [4] was inactive.

Consider `COc1ccc(/C=N\NC(=S)SCN2C(=O)C3CCC(C)(C2=O)C3(C)C)cc1` (stereo not drawn), for which the result in experiment [1], in experiment [2], in experiment [3] and in experiment [4] was inactive.

`Cc1[nH]n(-c2ccccc2)c(=O)c1/C=N/N(c1ccccc1)c1ccccc1`: the outcome in experiment [1], in experiment [3] and in experiment [4] was inactive. For the same compound, in experiment [2], the potentiation was 47% (active).

On to `OC(CNC1CCCCC1)COCCOc1ccc(Br)cc1` (stereo not drawn), for which the outcome in experiment [1], in experiment [2], in experiment [3] and in experiment [4] was inactive.

Regarding `COc1cccc(-c2c(NC(=O)c3ccco3)n(-c3ccc(C)cc3)nc(C)c2=O)c1`, the result in experiment [1], in experiment [2], in experiment [3] and in experiment [4] was inactive.

In the case of `Cc1c(CN2CCN(C)C(CCO)C2)[nH]c2c(Cl)cccc12` (stereo not drawn), the result in experiment [1], in experiment [2], in experiment [3] and in experiment [4] was inactive.

As to `S=c1[nH]nc(-c2ccco2)n1/N=C/c1ccc(Cl)cc1Cl`, the activation in experiment [1] is 174% (active). The potentiation was 48% (active) in experiment [2] and 173% (active) in experiment [3]. In addition, the outcome in experiment [4] was inactive.

In the case of `O=C(NC(=S)N1CCN(c2ccccc2)CC1)c1c(F)cccc1F`, the result in experiment [1], in experiment [2], in experiment [3] and in experiment [4] was inactive.

In the case of `S=c1[nH]cnc2scc(-c3ccc(Cl)cc3)c12`, the activation in experiment [1] is 158% (active). Further, the potentiation was 47% (active) in experiment [2] and 191% (active) in experiment [3]. Also, the outcome in experiment [4] was inactive.

Take `CCc1ccc(NC(=O)C(=O)NNC(=O)c2cccc(OC)c2)cc1`: in experiment [1], the activation is 269% (active). For the same compound, the potentiation in experiment [2] is 124% (active); in experiment [3], 339% (active). In experiment [4], the outcome was inactive.

In the case of `CSc1nsc(SCC(=O)Nc2ccccc2)n1`, the result in experiment [1], in experiment [2], in experiment [3] and in experiment [4] was inactive.

Consider `CCOC(=O)c1c(-c2ccccc2)oc2ccc(O)c(CN3CCN(C)CC3)c12`, for which the result in experiment [1], in experiment [2], in experiment [3] and in experiment [4] was inactive.

Turning to `c1ccc2c(OCCCCN3CCOCC3)cccc2c1`, the result in experiment [1], in experiment [2], in experiment [3] and in experiment [4] was inactive.

`COc1cccc(C=NCC(C)N=Cc2cccc(OC)c2O)c1O` (stereo not drawn): the result in experiment [1], in experiment [2], in experiment [3] and in experiment [4] was inactive.

With `CCc1ccc(/C=C/C(=O)c2cc(Br)ccc(=O)c2O)cc1`, the activation in experiment [1] is 203% (active). Further, the figures for the potentiation in experiment [2] and in experiment [3] were 140% (active) and 296% (active), respectively. Moreover, the outcome in experiment [4] was inactive.
